Laboratory results taken from ChEMBL document CHEMBL1122046, “Quaternary heterocyclylamino beta-lactams: a generic alternative to the classical acylamino side chain” (1982).
≈ marks a conversion by molar mass, not a printed value.

How the values were obtained:
Salmonella [1] = test: Inhibition zone diameter against aerobic organism Salmonella strain 826
Pseudomonas aeruginosa [2] = test: Inhibition zone diameter against aerobic organism Pseudomonas aeruginosa strain 3350
Staphylococcus aureus [3] = test: Inhibition zone diameter against aerobic organism Staphylococcus aureus strain 2314
Streptococcus pyogenes [4] = test: Inhibition zone diameter against aerobic organism Streptococcus pyogenes strain 2874
Klebsiella = test: Inhibition zone diameter against aerobic organism Klebsiella species strain 2921
Serratia marcescens [5] = test: Inhibition zone diameter against aerobic organism Serratia marcescenes strain 2855
Morganella morganii [6] = test: Disk zone diameter (25 ug/disk) against aerobic organism Morganella morganii strain 2834
Proteus vulgaris = test: Minimum inhibitory concentration against aerobic organism Proteus vulgaris strain 2829; assay type: functional; settings: Proteus vulgaris; read-out: MIC
How it was run: (§1)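 Agar-dilution MIC in µg/mL against aerobic bacterial strains on tryptocase soy agar, with inoculum applied as spots. Most series used 10^5 cfu per spot, and a later series used 10^4 cfu per spot. In some tables, footnoted strains were instead tested on Mueller-Hinton or nutrient agar. β-Lactamase-producing strains are flagged.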

Staphylococcus aureus [7] = test: Minimum inhibitory concentration against aerobic organism Staphylococcus aureus strain 2865; assay type: functional
How it was run: as §1

Enterococcus faecalis [8] = test: Minimum inhibitory concentration against aerobic organism Streptococcus faecalis strain 2864; assay type: functional
How it was run: as §1

Enterobacter cloacae [9] = test: Minimum inhibitory concentration against aerobic organism Enterobacter cloacae strain 2646; assay type: functional; settings: Enterobacter cloacae; read-out: MIC
How it was run: as §1

Klebsiella aerogenes [10] = test: Minimum inhibitory concentration against aerobic organism Enterobacter aerogenes strain 2828; assay type: functional
How it was run: as §1

Staphylococcus aureus [11] = test: Minimum inhibitory concentration against aerobic organism Staphylococcus aureus strain 2868; assay type: functional; settings: Staphylococcus aureus; read-out: MIC
How it was run: as §1

Klebsiella pneumoniae [12] = test: Minimum inhibitory concentration against aerobic organism Klebsiella pneumoniae strain 4005; assay type: functional
How it was run: as §1

Escherichia coli = test: MIC against aerobic organism Escherichia coli strain 2891; assay type: functional; settings: Escherichia coli; read-out: MIC
How it was run: as §1

Salmonella [13] = test: Minimum inhibitory concentration against aerobic organism Salmonella strain 3860; assay type: functional
How it was run: as §1

Proteus mirabilis = test: Minimum inhibitory concentration against aerobic organism Proteus mirabilis strain 2830; assay type: functional; settings: Proteus mirabilis; read-out: MIC
How it was run: as §1

Morganella morganii [14] = test: Minimum inhibitory concentration against aerobic organism Morganella morganii strain 2833; assay type: functional; settings: Morganella morganii; read-out: MIC
How it was run: as §1

Pseudomonas aeruginosa [15] = test: Minimum inhibitory concentration against aerobic organism Pseudomonas aeruginosa strain 2835; assay type: functional
How it was run: as §1

Enterococcus faecalis [16] = test: Minimum inhibitory concentration against aerobic organisms Streptococcus faecalis strain 2864; assay type: functional
How it was run: as §1

Enterobacter cloacae [17] = test: Minimum inhibitory concentration against aerobic organism Enterobacter cloacae 2646; assay type: functional
How it was run: as §1

Staphylococcus aureus [18] = test: Inhibition zone diameter against aerobic organism Staphylococcus aureus strain 2314; remark: listed apart in the source
Salmonella [19] = test: Minimum inhibitory concentration against aerobic organism Salmonella strain 3860
[20] = Minimum inhibitory concentration against aerobic organism Salmonella schottmuelleri strain 2837; assay type: functional; settings: Salmonella; read-out: MIC
How it was run: as §1

Shigella = test: (§2) Minimum inhibitory concentration against aerobic organism Shigella species strain 2880; assay type: functional; settings: Shigella; read-out: MIC
How it was run: as §1

Klebsiella aerogenes [21] = test: Minimum inhibitory concentration against aerobic organism Enterobacter aerogenes strain 2906; assay type: functional; settings: Klebsiella aerogenes; read-out: MIC
How it was run: as §1

Streptococcus pyogenes [22] = test: Minimum inhibitory concentration against aerobic organism Streptococcus pyogenes strain 3124; assay type: functional
How it was run: as §1

Klebsiella pneumoniae [23] = test: Minimum inhibitory concentration against aerobic organism Klebsiella pneumoniae strain 2882; assay type: functional; settings: Klebsiella pneumoniae; read-out: MIC
How it was run: as §1

Morganella morganii [24] = test: Minimum inhibitory concentration against aerobic organism Morganella morganii strain 2833
Serratia marcescens [25] = test: Minimum inhibitory concentration against aerobic organism Serratia marcescens strain 2852; assay type: functional; settings: Serratia marcescens; read-out: MIC
How it was run: as §1

Shigella sp. = test: as §2; assay type: functional
How it was run: as §1

Compound	MIC (Proteus vulgaris) [µg/mL]	MIC (Staphylococcus aureus [7]) [µg/mL]	MIC (Enterococcus faecalis [8]) [µg/mL]	MIC (Enterobacter cloacae [9]) [µg/mL]	MIC (Klebsiella aerogenes [10]) [µg/mL]	MIC (Staphylococcus aureus [11]) [µg/mL]	MIC (Klebsiella pneumoniae [12]) [µg/mL]	MIC (Escherichia coli) [µg/mL]	MIC (Salmonella [13]) [µg/mL]	MIC (Proteus mirabilis) [µg/mL]	MIC (Morganella morganii [14]) [µg/mL]	MIC (Pseudomonas aeruginosa [15]) [µg/mL]	other results
CC(O)[C@H]1C(=O)N2C(C(=O)[O-])=C(SCCNc3cc[n+](C)cc3)C[C@H]12 (some centres undefined)													zone diameter (Salmonella [1]): 28 mm; zone diameter (Pseudomonas aeruginosa [2]): 24.5 mm; zone diameter (Staphylococcus aureus [3]): 42 mm; zone diameter (Streptococcus pyogenes [4]): 37.5 mm; zone diameter (Klebsiella): 27 mm; zone diameter (Serratia marcescens [5]): 26.5 mm; zone diameter (Morganella morganii [6]): 26 mm
CC(=O)NCCSC1=C(C(=O)O)N2C(=O)[C@H](C(C)O)[C@H]2C1 (some centres undefined)													zone diameter (Salmonella [1]): 30.5 mm; zone diameter (Pseudomonas aeruginosa [2]): 10 mm; zone diameter (Streptococcus pyogenes [4]): 37 mm; zone diameter (Klebsiella): 28 mm; zone diameter (Serratia marcescens [5]): 28 mm; zone diameter (Staphylococcus aureus [18]): 39 mm; zone diameter (Morganella morganii [6]): 28.5 mm
Cn1nnnc1SCC1=C(C(=O)[O-])N2C(=O)[C@@H](Nc3cc[n+](COCC(Cl)(Cl)Cl)cc3C(=O)[O-])[C@H]2SC1.[Na+]	> 128	> 128	> 128	> 128	> 128	> 128	> 128	64	> 128	> 128	> 128	> 128	
CC1(C)S[C@@H]2[C@H](NC(=O)[C@H](N)c3ccccc3)C(=O)N2[C@H]1C(=O)O [AMPICILLIN]						25 (≈ 71.5 µM)		> 100					MIC (Enterococcus faecalis [16]): 6.25 µg/mL (≈ 17.9 µM); MIC [20]: 1.56 µg/mL (≈ 4.46 µM); MIC (Shigella sp.): 6.25 µg/mL (≈ 17.9 µM); MIC (Streptococcus pyogenes [22]): < 0.09 µg/mL; MIC (Klebsiella pneumoniae [23]): 50 µg/mL (≈ 143 µM); MIC (Enterobacter cloacae [17]): > 100 µg/mL

Second part, led by results:

MIC (Proteus vulgaris) [µg/mL]	MIC (Staphylococcus aureus [7]) [µg/mL]	MIC (Enterococcus faecalis [8]) [µg/mL]	MIC (Enterobacter cloacae [9]) [µg/mL]	MIC (Klebsiella aerogenes [10]) [µg/mL]	MIC (Staphylococcus aureus [11]) [µg/mL]	MIC (Klebsiella pneumoniae [12]) [µg/mL]	MIC (Escherichia coli) [µg/mL]	MIC (Salmonella [13]) [µg/mL]	MIC (Proteus mirabilis) [µg/mL]	MIC (Morganella morganii [14]) [µg/mL]	MIC (Pseudomonas aeruginosa [15]) [µg/mL]	Compound	other results
1 (≈ 1.94 µM)	2 (≈ 3.89 µM)	> 128	64 (≈ 124 µM)	> 128	8 (≈ 15.5 µM)	128 (≈ 249 µM)	1 (≈ 1.94 µM)	128 (≈ 249 µM)	> 128	> 128	> 128	CC(=O)OCC1=C(C(=O)[O-])N2C(=O)[C@@H](Nc3cc[n+](COCc4ccc([N+](=O)[O-])cc4)cc3)[C@H]2SC1	
128 (≈ 323 µM)	0.015 (≈ 0.0378 µM)			32 (≈ 80.7 µM)	0.06 (≈ 0.151 µM)	0.25 (≈ 0.631 µM)	> 128	2 (≈ 5.04 µM)	32 (≈ 80.7 µM)	> 128	> 128	CC(=O)OCC1=C(C(=O)O)N2C(=O)[C@@H](NC(=O)Cc3cccs3)[C@H]2SC1 [CEPHALOTHIN]	MIC (Enterococcus faecalis [16]): 8 µg/mL (≈ 20.2 µM); MIC (Enterobacter cloacae [17]): > 128 µg/mL
0.25 (≈ 0.489 µM)	0.25 (≈ 0.489 µM)	64 (≈ 125 µM)	0.125 (≈ 0.244 µM)	16 (≈ 31.3 µM)	2 (≈ 3.91 µM)	16 (≈ 31.3 µM)	< 0.06		128 (≈ 250 µM)	128 (≈ 250 µM)	> 128	Cc1nnc(SCC2=C(C(=O)[O-])N3C(=O)[C@@H](Nc4cc[n+](Cc5ccccc5)cc4)[C@H]3SC2)s1	MIC (Salmonella [19]): 0.125 µg/mL (≈ 0.244 µM)
< 0.5		> 128	16 (≈ 32.5 µM)		16 (≈ 32.5 µM)		2 (≈ 4.07 µM)		128 (≈ 260 µM)		> 128	CCOC(=O)C[n+]1ccc(N[C@@H]2C(=O)N3C(C(=O)[O-])=C(CSc4nnnn4C)CS[C@H]23)cc1	MIC [20]: 2 µg/mL (≈ 4.07 µM); MIC (Shigella): < 0.5 µg/mL; MIC (Klebsiella aerogenes [21]): 32 µg/mL (≈ 65.1 µM); MIC (Streptococcus pyogenes [22]; Streptococcus pyogenes, read-out: MIC): < 0.5 µg/mL; MIC (Klebsiella pneumoniae [23]): 4 µg/mL (≈ 8.14 µM); MIC (Morganella morganii [24]): > 128 µg/mL; MIC (Serratia marcescens [25]): > 128 µg/mL
